# Tb hexokinase: T. brucei hexokinase 1 inhibition; recombinant TbHK1, G6PDH-coupled NADH A340; inhibition, % at 10 µM; 220,000 compounds, 0.11% hits; AID 1430;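 active = inhibition of 50% or more in the single-dose primary screen; inactive = inhibition below 50%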
# PfG6PD inh: PfG6PD (Plasmodium falciparum) enzyme inhibition; PfGluPho enzyme, NADPH resazurin-diaphorase fluorescence; inhibition, % at 20 µM; 350,000 compounds, 0.78% hits; AID 504690;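 active = inhibition reaching at least a set limit at 20 µM in the primary screen, cut at about 59% in these data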
# PHOSPHO1 inh: inhibitors of human PHOSPHO1 phosphatase. Q8TCT1. recombinant PHOSPHO1, absorbance phosphatase assay. inhibition, % at 13.3 µM. 290,000 compounds, 1.1% hits. AID 1565; in the data active = inhibition above about 60%
# Target sequence (Q8TCT1 whole entry, looked up): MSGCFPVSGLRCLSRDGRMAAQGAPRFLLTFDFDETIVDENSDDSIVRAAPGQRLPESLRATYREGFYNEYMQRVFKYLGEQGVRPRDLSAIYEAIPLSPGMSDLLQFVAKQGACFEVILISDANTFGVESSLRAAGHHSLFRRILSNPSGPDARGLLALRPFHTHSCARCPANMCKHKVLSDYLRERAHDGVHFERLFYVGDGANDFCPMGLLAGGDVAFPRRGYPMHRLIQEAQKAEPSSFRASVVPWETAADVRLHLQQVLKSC
# EP2 mod: EP2 receptor (human) modulation. P43116. EP2-expressing cells, cAMP HTRF FRET, PGE2 co-stimulation. induction, % at 25 µM. 260,000 compounds, 0.83% hits;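 active = compounds whose cAMP rise, as percent of the full-agonist control response, exceeds 60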;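 also: rat C6 glioma line stably carrying human EP2 under a CMV promoter; the protocol text gives 20 µM as final concentration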
# Target sequence (P43116 whole entry, looked up): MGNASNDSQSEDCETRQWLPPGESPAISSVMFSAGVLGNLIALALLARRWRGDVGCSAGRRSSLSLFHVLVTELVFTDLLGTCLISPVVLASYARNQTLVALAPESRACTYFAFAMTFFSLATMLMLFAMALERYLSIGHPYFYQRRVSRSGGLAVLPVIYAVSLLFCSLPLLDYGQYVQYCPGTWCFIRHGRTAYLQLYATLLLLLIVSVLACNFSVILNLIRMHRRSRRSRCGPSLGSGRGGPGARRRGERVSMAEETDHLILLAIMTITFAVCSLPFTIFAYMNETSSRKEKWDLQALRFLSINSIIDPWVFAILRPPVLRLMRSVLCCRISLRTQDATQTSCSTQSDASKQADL
# HKDC1 inh: inhibitors of human hexokinase HKDC1; Q2TB90; recombinant HKDC1, G6PDH/diaphorase resazurin coupled fluorescence; inhibition, % at 20 µM; 340,000 compounds, 0.16% hits; AID 493160;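 active = inhibition above about 35% when tested at 20 µM, limit read from the data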
#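 Material – in-house recombinant HK5 (HKDC1) enzyme · Quantity – HKDC1 at 5 µg/mL · Buffer or medium – pH 8.0 Tris buffer with 10 mM MgCl2 · Reagent – glucose with 1 mM ATP · Dosing – single 20 µM dose · Times – reaction time 90 min, room temperature, protected from light · Technique – resorufin fluorescence at 613 nm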
# EP2 antag: blocks the human prostaglandin E2 receptor EP2 | P43116 | C6 glioma cells expressing human EP2, cAMP TR-FRET; cells stimulated with saturating PGE2 | inhibition, % at 25 µM | 260,000 compounds, 0.52% hits;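 active = percent inhibition above 40 after rounding to a whole number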;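 also: rat C6 glioma host cells with rolipram phosphodiesterase inhibitor present; the protocol text gives 20 µM as final concentration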
# PfG6PD confirm: PfG6PD inhibition, single-dose confirmed | shares compounds with PfG6PD inh | recombinant PfGluPho, NADPH-diaphorase-resazurin fluorescence | inhibition, % at 20 µM | 2,400 compounds, 34% hits;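 active = inhibition of at least 50% at 20 µM in any single replicate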
# Diaphorase 10uM: diaphorase inhibition or oxidation at 10 uM NADPH; shares compounds with PfG6PD inh; AID 504862; diaphorase-coupled resazurin reduction, fluorescence, NADPH 10 uM; inhibition, % at 20 µM; 820 compounds, 39% hits;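 active = average inhibition reaching 50% or more with the compound at 20 µM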;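 also: resorufin red fluorescence formed as diaphorase reduces resazurin using NADPH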
# Diaphorase 30uM: counter-screen for P. falciparum G6PD inhibitors: diaphorase inhibitors, oxidizers; shares compounds with PfG6PD inh; Diaphorase/resazurin coupled assay, resorufin fluorescence, 30 uM NADPH; inhibition, % at 20 µM; 820 compounds, 29% hits;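 active = inhibition averaging 50% or more, tested at 20 µM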
# A number is an active result; n = inactive; x = no result shown. An excerpt weighted towards active compounds, which were near 2.5% of everything screened.
SMILES,Tb hexokinase,PfG6PD inh,PHOSPHO1 inh,EP2 mod,HKDC1 inh,EP2 antag,PfG6PD confirm,others
C=CCn1c(SCC(=O)Nc2cc(C)ccc2C)nc2sc(C)c(C)c2c1=O,x,x,x,n,x,n,x,
O=C(Nc1cccc([N+](=O)[O-])c1)c1ccc2ccccc2c1O,n,77.6,n,n,n,n,n,
CCCn1cnc2sc3c(c2c1=O)CCC(C)C3 (stereo not given),x,x,x,n,x,n,x,
Cc1cccc(C(=O)Nc2nnc(-c3cccnc3)s2)c1,x,x,x,n,x,n,x,
N#Cc1c(-c2ccccc2)nc(SCC(=O)Nc2ccccc2)[nH]c1=O,n,n,n,n,n,n,x,
N#C/C(=C/c1ccc(N2CCOCC2)o1)c1ccc(Cl)cc1,n,77.8,n,n,n,x,n,
CCn1c[n+](CC(O)COc2ccc(C(C)=O)cc2)c2ccccc21 (stereo not given),x,x,x,n,x,n,x,
O=C1CCCC(=O)C1C(c1ccc(Cl)cc1)C1C(=O)CCCC1=O,x,77.3,x,x,n,x,n,
Nn1c(SCC(=O)Nc2cccnc2Cl)nnc1-c1ccccc1,x,62.2,x,x,n,x,49.9,Diaphorase 10uM=n;Diaphorase 30uM=n
On1onc2c3cc(-c4ccccc4)nc3ccc21,n,89.6,n,n,n,x,n,
Cc1cc(C)c2c(=O)n(CC(=O)NC3CCCC3)sc2n1,n,90,n,n,n,118,73,Diaphorase 10uM=n;Diaphorase 30uM=n
Nn1cnnc1N/N=C/c1ccc(Cl)c([N+](=O)[O-])c1,n,73,n,n,n,n,63,Diaphorase 10uM=82;Diaphorase 30uM=74
CCOc1ccccc1C(=O)N(CC)Cc1cc2cccc(C)c2[nH]c1=O,x,x,x,n,x,n,x,
O=C(Nc1ccccc1C(=O)N/N=C/c1ccc(F)cc1)c1ccccc1Br,n,104.2,n,n,n,n,83.7,Diaphorase 10uM=69.0;Diaphorase 30uM=58.5
COc1cc2c(cc1OC)C(c1ccccc1F)N(Cc1cnc(C)nc1)CC2 (stereo not given),x,x,x,n,x,n,x,
COc1ccc(C(=O)c2coc3ccc(O)cc23)cc1,x,n,n,x,n,x,x,
Nc1ccccc1SC(CC(=O)c1ccccc1)c1ccc([N+](=O)[O-])cc1 (stereo not given),x,61,x,x,x,x,n,
COc1ccc(Cl)cc1C=CC=Nc1ccccc1O,x,75.8,x,x,n,x,n,
COc1ccccc1C(=O)Nc1ccc(Cc2ccncc2)cc1,n,n,n,n,n,n,x,
Cc1nc(Nc2cnc(/C=C/c3cc(C(=O)Nc4cccc(C(F)(F)F)c4)ccc3C)cn2)cc(N2CCNCC2)n1,x,62,n,x,n,x,n,
O=C(CSc1nc2ccccc2o1)N/N=C/c1ccccc1,n,69.3,n,n,n,n,68.3,Diaphorase 10uM=61.5;Diaphorase 30uM=52.4
COc1cc2c(cc1OC)C(O)C(O)(CO)C(C(=O)O)C2c1cc(OC)c(OC)c(OC)c1 (stereo not given),x,n,x,x,n,x,x,
O=C(CN(C(=O)CNC(=O)c1cccs1)c1ccc(Cl)c(C(F)(F)F)c1)NC1CCCC1,x,x,x,n,x,n,x,
CCOC(=O)c1c(C)n(C)c2cc([N+](=O)[O-])c(O)c([N+](=O)[O-])c12,n,n,n,n,n,n,x,
Oc1ccc(Nc2ccc3ccccc3c2)cc1,x,63.1,x,x,n,x,n,
SMILES,Tb hexokinase,PfG6PD inh,PHOSPHO1 inh,EP2 mod,HKDC1 inh,EP2 antag,PfG6PD confirm,others
CCOc1ccc(OCC)c(NC(=O)CSc2nc(C(C)C)nc3ccccc23)c1,x,x,x,n,x,n,x,
CCN(CC)c1c([N+](=O)[O-])c(=O)n(C)c2ccccc12,n,n,n,n,n,n,x,
Cc1cccc2cc(CN(Cc3cccs3)C(=S)NC(C)c3ccccc3)c(=O)[nH]c12 (stereo not given),x,x,x,n,x,n,x,
Cc1cc2nc(-c3ccc(SCc4ccc(C(=O)O)cc4)nc3)[nH]c2cc1C,n,72,n,n,n,n,n,
COc1ccc(/C=C/c2nc3ccccc3n2C)cc1,n,73,n,n,n,n,56,Diaphorase 10uM=n;Diaphorase 30uM=n
CC1(C)Nc2ccc(O)cc2-c2c1ssc2=S,n,72.0,n,n,n,n,54.5,Diaphorase 10uM=n;Diaphorase 30uM=n
Cc1cccc(C)c1NC(=O)CSc1nc2c(C)cccc2cc1C#N,x,x,x,n,x,n,x,
COC(=O)c1sc2ncccc2c1OCc1cccc(Cl)c1,n,n,n,n,n,n,x,
COC(=O)c1c(NC(=O)c2ccc(Cl)cc2)sc(C(=O)N2CCOCC2)c1C,x,x,x,n,x,n,x,
Ic1cccc(-n2cnnn2)c1,x,x,x,n,x,n,x,
COc1ccc(C(=O)NC(=S)Nc2ccc(S(=O)(=O)Nc3cc(OC)nc(OC)n3)cc2)cc1,x,n,n,x,n,x,x,
CCc1n(CC(O)COc2ccccc2C)c2ccccc2[n+]1C (stereo not given),x,x,x,n,x,n,x,
COc1cc2c(cc1[N+](=O)[O-])-c1ccc([N+](=O)[O-])cc1C2=NNC(N)=S,x,73.4,x,x,x,x,n,
CCc1c(C)sc2ncn(C3CCN(CC(=O)N(C)C)CC3)c(=O)c12,x,x,x,n,x,n,x,
O=C(CCSCCC(=O)NN=Cc1ccccc1)NN=Cc1ccccc1,x,71.7,x,x,n,x,55.5,Diaphorase 10uM=n;Diaphorase 30uM=n
O=S(=O)(Nc1ccccc1N1CCCCC1)c1ccc(F)cc1,n,68.7,n,n,n,n,n,
COCCOC(=O)c1c(C)n(C)c2ccc(OC(=O)c3c(OC)cccc3OC)cc12,x,59,n,x,n,x,n,
Cc1ccc(S(=O)(=O)N(CCCc2c(C)nc(N)[nH]c2=O)Cc2ccc([N+](=O)[O-])cc2)cc1,x,62,x,x,x,x,n,
COc1ccc(-c2nc3ccccc3[nH]2)cc1,n,60.6,n,n,n,n,n,
O=C(CSCc1ccc(Cl)cc1)N/N=C/c1ccccc1,n,118.1,n,n,n,n,92.9,Diaphorase 10uM=90.3;Diaphorase 30uM=79.6
COc1ccccc1OCCc1nnc(N)s1,n,n,n,n,n,n,x,
Cc1ccc(C2(c3ccc(C)cc3)CC2C(=O)Nc2ccc([N+](=O)[O-])cc2O)cc1 (stereo not given),n,93,n,n,n,n,n,
Cc1cc(O)c(C(C)C)cc1N=Cc1ccc([N+](=O)[O-])cc1,x,90.6,x,x,n,x,62.2,Diaphorase 10uM=n;Diaphorase 30uM=n
CC(C)NC(=O)c1cc2sccc2n1C,x,x,x,n,x,n,x,
Cc1cccc(Sc2ccc([N+](=O)[O-])cc2[N+](=O)[O-])n1,n,64.3,n,n,n,n,n,
SMILES,Tb hexokinase,PfG6PD inh,PHOSPHO1 inh,EP2 mod,HKDC1 inh,EP2 antag,PfG6PD confirm,others
Cc1cc(=O)[nH]c(N2CCN(C(=O)c3ccc(F)c(F)c3)CC2)n1,x,x,x,n,x,x,x,
Cc1c(C(=O)Nc2ccncc2)sc2nc(-c3ccc(F)cc3)cn12,n,84.1,n,n,n,n,n,
CCCSC1=C(C#N)C(c2cccs2)CC(=O)N1 (stereo not given),n,n,n,n,n,n,x,
Cc1ccccc1Cn1c(C(=O)OC(C)C)cc2c1ccn2C,n,n,n,n,n,n,x,
Cc1cc(O)c(C(C)C)cc1N=Cc1ccc(N(C)C)cc1,x,105.9,x,x,n,x,83.3,Diaphorase 10uM=86.8;Diaphorase 30uM=n
CC(=O)NS(=O)(=O)c1ccc(N=c2ssc3c2-c2cc(C)ccc2NC3(C)C)cc1,n,n,n,n,n,n,x,

# Source: PubChem BioAssay (several laboratories)
